Assay results published in ChEMBL document CHEMBL1130251, “Enzymatic properties of the unnatural beta-L-enantiomers of 2',3'-dideoxyadenosine and 2',3'-didehydro-2',3'-dideoxyadenosine” (J Med Chem, 1997).

Assays:
Adenosine deaminase = molecular target: T1, Adenosine deaminase (Bos taurus, UniProt P56658); assay: inhibitory activity against Adenosine deaminase
T1 sequence (P56658 whole entry): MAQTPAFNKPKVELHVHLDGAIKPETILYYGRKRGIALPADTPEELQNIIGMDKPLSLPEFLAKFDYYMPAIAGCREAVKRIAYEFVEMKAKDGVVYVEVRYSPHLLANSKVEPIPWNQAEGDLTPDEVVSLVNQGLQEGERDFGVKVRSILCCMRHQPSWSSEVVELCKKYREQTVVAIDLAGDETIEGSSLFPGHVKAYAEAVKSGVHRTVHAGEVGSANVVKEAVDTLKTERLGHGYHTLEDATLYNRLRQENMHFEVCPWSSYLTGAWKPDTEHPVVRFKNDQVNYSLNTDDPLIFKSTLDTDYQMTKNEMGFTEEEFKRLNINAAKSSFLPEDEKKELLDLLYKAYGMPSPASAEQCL
Summary of the method: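 Adenosine deaminase (calf intestinal mucosa, type VIII) at 37 °C in 50 mM phosphate pH 7.5. Substrate tests used 20–80 μM nucleoside and 0.01–1 unit enzyme, with HPLC product analysis. Inhibition was read by UV spectrometry with adenosine 20–100 μM. Ki was taken from Lineweaver–Burk plots assuming competitive inhibition.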

[1] = Half life of the compound; type: ADME
Summary of the method: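 Deamination by calf intestinal mucosa adenosine deaminase (type VIII) at 37 °C in 50 mM phosphate buffer pH 7.5. Substrate 20–80 μM with 0.01–1 unit of enzyme depending on substrate. Conversion followed over time by HPLC on C-18 with a phosphate pH 6 / acetonitrile gradient, which also confirmed the deaminated nucleoside as sole product.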

Nc1ncnc2c1ncn2[C@H]1CC[C@@H](CO)O1
Ki (Adenosine deaminase): 120 µM

Nc1ncnc2c1ncn2[C@H]1C=C[C@@H](CO)O1
half-life [1]: 74.4 h
